For seven molecules, IC50 results are on record in ChEMBL document CHEMBL1131127, “Syntheses of trans-5-oxo-hexahydro-pyrrolo[3,2-b]pyrroles and trans-5-oxo-hexahydro-furo[3,2-b]pyrroles (pyrrolidine trans-lactams and trans-lactones): new pharmacophores for elastase inhibition” (J Med Chem, 1998).

Assay [1] deals with T1, Neutrophil elastase (Homo sapiens, UniProt P08246).
T1 sequence (P08246 whole entry): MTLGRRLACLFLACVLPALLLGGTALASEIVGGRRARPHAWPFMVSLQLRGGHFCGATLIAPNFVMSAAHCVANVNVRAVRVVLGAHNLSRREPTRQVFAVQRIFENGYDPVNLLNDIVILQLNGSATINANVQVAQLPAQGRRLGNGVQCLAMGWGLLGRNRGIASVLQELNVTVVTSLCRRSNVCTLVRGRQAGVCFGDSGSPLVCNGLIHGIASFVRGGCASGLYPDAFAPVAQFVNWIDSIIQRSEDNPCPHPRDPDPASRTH
The experiment in a line: The compound was tested for inhibition of human neutrophil elastase enzyme with a pre-incubation time of 40 min. The method in brief: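 Compound preincubated with HNE for 40 min, then reaction started with MeO-Succ-Ala-Ala-Pro-Val-p-nitroanilide; p-nitroanilide release monitored spectrophotometrically to give IC50. Errors quoted as standard deviations.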

For assay [2], the target named is T2, Chymotrypsinogen A (Bos taurus, UniProt P00766). The assay is described as follows: The compound was tested for inhibition of Chymotrypsinogen with a pre-incubation time of 15 min.
For assay [3], the target named is T1, Neutrophil elastase. The assay is described as follows: The compound was tested for inhibition of human neutrophil elastase enzyme with a pre-incubation time of 0 min. The method in brief: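 HNE IC50: compound preincubated at 30 °C with substrate MeO-Succ-Ala-Ala-Pro-Val-p-nitroanilide, reaction started by adding HNE (0 min enzyme preincubation); p-nitroanilide release followed spectrophotometrically. Errors as standard deviations.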

Assay [4] deals with T3, Prothrombin (Homo sapiens, UniProt P00734). The assay is described as follows: The compound was tested for inhibition of thrombin with a preincubation time of 15 min.
Assay [5] deals with T3, Prothrombin. The assay is described as follows: The compound was tested for inhibition of thrombin with a pre-incubation time of 15 min.
Assay [6] addresses T2, Chymotrypsinogen A. The experiment in a line: The compound was tested for inhibition of Chymotrypsinogen with a pre-incubation time of 15 min.
Assay [7] addresses T1, Neutrophil elastase. The assay is described as follows: The compound was tested for inhibition of human neutrophil elastase enzyme with a pre-incubation time of 15 min. In outline:
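IC50 against HNE determined after a 15-min preincubation of compound with enzyme; substrate MeO-Succ-Ala-Ala-Pro-Val-p-nitroanilide, p-nitroanilide release read spectrophotometrically.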

The target of the next assay is T4, Cathepsin G (Homo sapiens, UniProt P08311).
T4 sequence (P08311 whole entry): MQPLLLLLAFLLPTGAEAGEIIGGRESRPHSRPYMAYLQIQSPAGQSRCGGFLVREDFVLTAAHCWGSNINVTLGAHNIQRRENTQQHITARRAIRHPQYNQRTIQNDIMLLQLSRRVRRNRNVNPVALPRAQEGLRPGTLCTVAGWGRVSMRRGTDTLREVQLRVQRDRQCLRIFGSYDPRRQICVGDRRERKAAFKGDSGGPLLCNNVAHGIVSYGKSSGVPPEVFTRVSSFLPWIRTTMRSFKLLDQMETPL
The assay is described as follows: The compound was tested for inhibition of cathepsin G with a pre-incubation time of 15 min.

The target of assay [8] is T3, Prothrombin. The experiment in a line: The compound was tested for inhibition of thrombin with a pre-incubation time of 15 min.

A value given as a limit tells only on which side of the number the result lay.

In the case of `CCC[C@@H](NC(=O)N1C(=O)C(CC)(CC)[C@@H]1Oc1ccc(C(=O)N2CCN(C)CC2)cc1)c1ccc2c(c1)OCO2`, the IC50 (usually the concentration at which inhibition is half-maximal) against Neutrophil elastase [1] amounted to 0.036 µM; on Chymotrypsinogen A [2], 0.98 µM; on Neutrophil elastase [3], 0.023 µM; against Prothrombin [4], 78.8 µM.
As to `C=CC[C@H]1C(=O)N(S(=O)(=O)c2cccc3ccccc23)[C@H]2CCN(C(=O)OCc3ccccc3)C12` (stereo partly drawn), the half-inhibitory concentration (IC50) against Prothrombin [5] is above 100 µM; against Neutrophil elastase [1] it was 0.088 µM; at Chymotrypsinogen A [2], 11.5 µM; against Neutrophil elastase [3], above 100 µM.
As to `C=CC[C@H]1C(=O)N[C@H]2CCN(C(=O)OCc3ccccc3)[C@@H]21`, the 50% inhibitory concentration (IC50) was above 100 µM against Prothrombin [5], above 500 µM on Neutrophil elastase [1], above 100 µM against Chymotrypsinogen A [6] and above 500 µM on Neutrophil elastase [3].
On to `C=CC[C@H]1C(=O)O[C@H]2CCN(C(=O)OCC)C21` (stereo partly drawn), for which the half-inhibitory concentration (IC50) at Neutrophil elastase [7] is 0.069 µM; at Prothrombin [5], above 200 µM; against Chymotrypsinogen A [2] it was 4 µM; against Cathepsin G, 3.6 µM.
With `C=CC[C@H]1C(=O)O[C@H]2CCN(C(=O)OCc3ccccc3)C21` (stereo partly drawn), the IC50 against Neutrophil elastase [1] was 0.047 µM; against Prothrombin [8], 49 µM; against Chymotrypsinogen A [2], 15.9 µM; at Neutrophil elastase [3] it was 0.336 µM.
Regarding `C=CC[C@H]1C(=O)N(S(C)(=O)=O)[C@H]2CCN(C(=O)OCc3ccccc3)[C@H]12`, the half-maximal inhibitory concentration (IC50) at Prothrombin [5] worked out at 53.2 µM; against Neutrophil elastase [1] it was 0.056 µM; against Chymotrypsinogen A [2], 40.6 µM; at Neutrophil elastase [3] it was 0.37 µM.
As for `C=CC[C@@H]1C(=O)O[C@H]2CCN(C(=O)OCc3ccccc3)C21` (stereo partly drawn), the IC50 on Neutrophil elastase [1] came out at 0.074 µM; against Prothrombin [8] it was 44.6 µM; on Chymotrypsinogen A [2], 4.86 µM; against Neutrophil elastase [3], 12.8 µM.
